Source: ChEMBL document CHEMBL1153702, “Synthesis and cytotoxic activity of 2-methylimidazo[1,2-a]pyridine- and quinoline-substituted 2-aminopyrimidine derivatives” (Eur J Med Chem, 2010)
The source made the active and inactive calls. The calls are words filed in the database; no cut-off is given here.

Experiments:
MCF7 [1] = experiment: Cytotoxicity against human MCF7 cells after 48 hrs by SRB assay; type: functional, cell-based; conditions: MCF7, 48 h
Procedure, shortened: (§1)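 SRB protein-staining assay: 5–10 × 10^3 cells/well in RPMI-1640/10% FCS, allowed 24 h to attach, then 48 h with compound dissolved from DMSO stock; TCA fixation, 0.4% SRB staining, Tris-solubilized dye read at 515 nm. IC50 from dose-response curve by non-linear regression; mean ± SD of three independent experiments.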

SK-LU-1 [2] = experiment: Cytotoxicity against human SK-LU-1 cells after 48 hrs by SRB assay; type: functional, cell-based; conditions: SK-LU-1, 48 h; procedure, shortened: as §1
SK-LU-1 [3] = experiment: Cytotoxicity against human SK-LU-1 cells at 50 uM after 48 hrs by SRB assay; type: functional; conditions: SK-LU-1, 48 h
Procedure, shortened: (§2)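 Cells in RPMI-1640 with 10% FCS at 37 °C, 5% CO2; 5–10 × 10^3 cells/well seeded 24 h, then exposed 48 h to 50 μM compound (DMSO stock; 5-fluorouracil at same concentration as positive control). TCA-fixed at 4 °C 1 h, stained with 0.4% SRB, dye solubilized in 10 mM Tris base, OD 515 nm; % growth inhibition, mean of three experiments in triplicate.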

MCF7 [4] = experiment: Cytotoxicity against human MCF7 cells at 50 uM after 48 hrs by SRB assay; type: functional; conditions: MCF7, 48 h; procedure, shortened: as §2
K562 = experiment: Cytotoxicity against human K562 cells at 50 uM after 48 hrs by SRB assay; type: functional; conditions: for inhibition at 50 µM: K562, 48 h; procedure, shortened: as §2
PC-3 = experiment: Cytotoxicity against human PC3 cells at 50 uM after 48 hrs by SRB assay; type: functional; conditions: PC-3, 48 h; procedure, shortened: as §2
U-251 = experiment: Cytotoxicity against human U251 cells at 50 uM after 48 hrs by SRB assay; type: functional; conditions: U-251, 48 h; procedure, shortened: as §2
HCT-15 = experiment: Cytotoxicity against human HCT15 cells at 50 uM after 48 hrs by SRB assay; type: functional; conditions: for inhibition at 50 µM: HCT-15, 48 h; procedure, shortened: as §2
[5] = biological target: Cyclin-dependent kinase 1/cyclin B1 (Homo sapiens) (UniProt P06493+P14635); conditions: at 7 µM
SK-LU-1 [6] = experiment: Induction of apoptosis in human SK-LU-1 cells assessed as apoptotic cells after 48 hrs using annexin-V-FITC/propidium iodide staining by flow cytometry; type: functional, cell-based
Procedure, shortened: (§3)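 2.5 × 10^5 cells per well attached 24 h, then treated 48 h with compound or DMSO vehicle at the highest concentration used. Adherent plus floating cells washed in PBS, resuspended in annexin-binding buffer, stained with annexin V-FITC and propidium iodide 10 min in the dark at room temperature; 10,000 events analysed by flow cytometry, quadrants scoring apoptotic versus late apoptotic/necrotic cells.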

SK-LU-1 [7] = experiment: Induction of apoptosis in human SK-LU-1 cells assessed as necrotic cells after 48 hrs using annexin-V-FITC/propidium iodide staining by flow cytometry; type: functional, cell-based; procedure, shortened: as §3
SK-LU-1 [8] = experiment: Cell cycle arrest in human SK-LU-1 cells assessed as accumulation at G2/M phase after 24 hrs by flow cytometry; type: functional
MCF7 [9] = experiment: Cell cycle arrest in human MCF7 cells assessed as accumulation at S phase after 24 hrs by flow cytometry; type: functional
SK-LU-1 [10] = experiment: Cell cycle arrest in human SK-LU-1 cells assessed as accumulation at G1 phase after 24 hrs by flow cytometry; type: functional
MCF7 [11] = experiment: Cell cycle arrest in human MCF7 cells assessed as accumulation at G2/M phase after 24 hrs by flow cytometry; type: functional
MCF7 [12] = experiment: Cell cycle arrest in human MCF7 cells assessed as accumulation at G1 phase after 24 hrs by flow cytometry; type: functional
SK-LU-1 [13] = experiment: Cell cycle arrest in human SK-LU-1 cells assessed as accumulation at S phase after 24 hrs by flow cytometry; type: functional

Sequence of Cyclin-dependent kinase 1/cyclin B1 (Homo sapiens) (P06493 whole entry, looked up): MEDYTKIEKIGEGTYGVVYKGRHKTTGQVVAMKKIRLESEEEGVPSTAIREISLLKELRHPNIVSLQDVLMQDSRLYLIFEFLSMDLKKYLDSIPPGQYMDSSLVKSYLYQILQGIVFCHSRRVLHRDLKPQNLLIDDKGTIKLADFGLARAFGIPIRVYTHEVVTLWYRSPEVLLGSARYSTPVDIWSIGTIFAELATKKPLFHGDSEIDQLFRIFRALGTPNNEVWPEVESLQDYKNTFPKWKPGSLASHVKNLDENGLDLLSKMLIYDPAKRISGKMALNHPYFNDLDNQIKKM
Sequence of Cyclin-dependent kinase 1/cyclin B1 (Homo sapiens) (P14635 whole entry, looked up): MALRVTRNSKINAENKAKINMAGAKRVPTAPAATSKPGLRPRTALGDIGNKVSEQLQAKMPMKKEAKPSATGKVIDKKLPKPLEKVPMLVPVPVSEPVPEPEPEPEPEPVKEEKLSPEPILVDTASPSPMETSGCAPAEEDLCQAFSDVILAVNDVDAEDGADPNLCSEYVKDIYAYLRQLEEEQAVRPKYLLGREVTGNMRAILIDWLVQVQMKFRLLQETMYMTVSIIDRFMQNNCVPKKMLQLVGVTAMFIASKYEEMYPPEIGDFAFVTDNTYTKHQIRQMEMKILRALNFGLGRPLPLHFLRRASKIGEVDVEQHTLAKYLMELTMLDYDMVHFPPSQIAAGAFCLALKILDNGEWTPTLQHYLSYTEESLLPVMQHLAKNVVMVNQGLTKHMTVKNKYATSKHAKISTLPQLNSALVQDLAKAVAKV

| Compound | IC50 (MCF7 [1]) [nM] | IC50 (SK-LU-1 [2]) [nM] | inhibition at 50 µM (SK-LU-1 [3]) [%] | inhibition at 50 µM (MCF7 [4]) [%] | inhibition at 50 µM (K562) [%] | inhibition at 50 µM (PC-3) [%] | inhibition at 50 µM (U-251) [%] | inhibition at 50 µM (HCT-15) [%] | inhibition [5] [%] | Activity (SK-LU-1 [6]) | Activity (SK-LU-1 [7]) | inhibition (K562) | inhibition (HCT-15) | Activity (SK-LU-1 [8]) [%] | Activity (MCF7 [9]) [%] | Activity (SK-LU-1 [10]) [%] | Activity (MCF7 [11]) [%] | Activity (MCF7 [12]) [%] | Activity (SK-LU-1 [13]) [%] |
| --- | --- | --- | --- | --- | --- | --- | --- | --- | --- | --- | --- | --- | --- | --- | --- | --- | --- | --- | --- |
| FC(F)(F)c1ccc(Nc2nccc(-c3c(C(F)(F)F)nc4ccccn34)n2)cc1 | 290 | 745 | 95 | 100 | 94.2 | 92 | 100 | 94.4 |  |  |  |  |  |  |  |  |  |  |  |
| O=c1[nH]cc(F)c(=O)[nH]1 [FLUOROURACIL] |  |  | 70.5 | 65.1 | 73.7 | 45.4 | 64.2 | 71.3 |  |  |  |  |  |  |  |  |  |  |  |
| Cc1nc2ccccn2c1-c1ccnc(Nc2ccc(C(F)(F)F)cc2)n1 | 66 | 34 | 100 | 83.4 | 84.8 | 64.5 | 85.6 | 88.6 | 60 |  |  |  |  |  |  |  |  |  |  |
| Nc1nccc(-c2c(C(F)(F)F)nc3ccccn23)n1 | 53700 | 56500 | 71 | 100 | 56.3 | 74 | 92.2 |  |  |  |  |  |  |  |  |  |  |  |  |
| Cc1ccc(Nc2nccc(-c3c(C(F)(F)F)nc4ccccn34)n2)cc1 | 44 | 175 | 100 | 100 | 100 | 100 | 100 | 100 |  | Active | inactive |  |  |  |  |  |  |  |  |
| Nc1nccc(-c2cnc3ccccc3c2)n1 | > 50000 | > 50000 | 59.3 | 100 |  | 31.9 | 38.5 |  |  |  |  | inactive | inactive |  |  |  |  |  |  |
| Cc1ccc(Nc2nccc(-c3cnc4ccccc4c3)n2)cc1 | 50000 |  | 46.3 | 100 |  | 59.5 | 87.7 | 30.3 | 73 |  |  | inactive |  |  |  |  |  |  |  |
| FC(F)(F)c1ccc(Nc2nccc(-c3cnc4ccccc4c3)n2)cc1 | > 50000 |  | 35.4 | 80.9 |  | 22.9 | 49.8 | 24 |  |  |  | inactive |  |  |  |  |  |  |  |
| FC(F)(F)c1ccc(Nc2nccc(-c3ccnc4ccccc34)n2)cc1 | 1650 | 1720 | 100 | 100 |  | 87.3 | 91.8 | 100 |  |  |  | inactive |  |  |  |  |  |  |  |
| Cc1ccc(Nc2nccc(-c3ccnc4ccccc34)n2)cc1 | 600 | 1400 | 100 | 100 | 50.9 | 100 | 100 | 100 | 75 | Active | inactive |  |  | 74 | 15.1 | 8.1 | 64.7 | 18.7 | 22 |
| Cc1ccc(Nc2nccc(-c3c(C)nc4ccccn34)n2)cc1 | 59 | 19.7 | 100 | 88.5 | 89.4 | 94.2 | 100 | 95.2 | 59 | Active | inactive |  |  | 77.5 | 25.3 | 4.7 | 14.7 | 60.8 | 20.9 |
| Cn1cnc2c(NCc3ccccc3)nc(NCCO)nc21 [OLOMOUCINE] |  |  |  |  |  |  |  |  |  |  |  |  |  | 31.8 | 15.1 | 44.2 | 23.2 | 60.6 | 19.7 |
| Cc1nc2ccccn2c1-c1ccnc(Nc2ccc(C=O)s2)n1 | 4270 | 1540 | 100 | 75.9 | 88.1 | 49.5 | 57.8 | 85.4 | 52 | Active | inactive |  |  | 48 | 15.7 | 42.5 | 22.2 | 54.5 | 13.9 |
| Nc1nccc(-c2ccnc3ccccc23)n1 | 40200 | > 50000 | 78.2 | 100 | 9.4 | 77.4 | 100 |  |  |  |  |  | inactive |  |  |  |  |  |  |
